pKi: −log10 of the molar value.
Assays:
[1] = biological target: T1, GABA-A receptor; alpha-5/beta-3/gamma-2 (Homo sapiens, UniProt P18507+P28472+P31644); assay: Displacement of [3H]-Ro- 15-1788 from human GABA-A alpha-5-beta-3-gamma-2 receptor subunits expressed in Xenopus oocytes; format: cell-based, Oocyte
T1 sequence (P18507 whole entry): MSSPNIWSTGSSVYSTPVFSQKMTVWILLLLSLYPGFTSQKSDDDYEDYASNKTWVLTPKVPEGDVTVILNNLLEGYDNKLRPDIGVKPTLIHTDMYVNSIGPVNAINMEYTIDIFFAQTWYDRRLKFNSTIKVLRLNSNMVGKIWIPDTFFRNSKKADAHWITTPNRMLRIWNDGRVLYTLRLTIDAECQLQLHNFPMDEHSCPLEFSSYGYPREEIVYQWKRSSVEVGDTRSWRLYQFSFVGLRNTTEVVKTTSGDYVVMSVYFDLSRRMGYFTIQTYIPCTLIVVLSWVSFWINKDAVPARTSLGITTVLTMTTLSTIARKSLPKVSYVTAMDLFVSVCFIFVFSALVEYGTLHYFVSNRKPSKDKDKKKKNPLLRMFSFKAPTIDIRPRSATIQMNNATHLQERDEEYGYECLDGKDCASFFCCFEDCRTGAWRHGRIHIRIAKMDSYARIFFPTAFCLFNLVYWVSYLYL
T1 sequence (P28472 whole entry): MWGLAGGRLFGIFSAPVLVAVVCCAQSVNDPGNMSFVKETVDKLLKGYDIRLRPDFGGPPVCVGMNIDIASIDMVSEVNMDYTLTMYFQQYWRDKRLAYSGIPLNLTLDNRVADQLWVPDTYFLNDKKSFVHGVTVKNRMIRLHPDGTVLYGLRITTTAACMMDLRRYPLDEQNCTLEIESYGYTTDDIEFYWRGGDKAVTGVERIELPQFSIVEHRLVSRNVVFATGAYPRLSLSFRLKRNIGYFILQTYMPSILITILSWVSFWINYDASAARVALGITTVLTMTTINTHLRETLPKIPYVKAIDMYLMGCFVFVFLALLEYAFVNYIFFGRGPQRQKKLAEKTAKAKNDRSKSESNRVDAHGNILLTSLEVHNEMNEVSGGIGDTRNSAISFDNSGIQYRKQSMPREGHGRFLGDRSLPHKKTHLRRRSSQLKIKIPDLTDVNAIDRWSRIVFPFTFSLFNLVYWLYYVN
T1 sequence (P31644 whole entry): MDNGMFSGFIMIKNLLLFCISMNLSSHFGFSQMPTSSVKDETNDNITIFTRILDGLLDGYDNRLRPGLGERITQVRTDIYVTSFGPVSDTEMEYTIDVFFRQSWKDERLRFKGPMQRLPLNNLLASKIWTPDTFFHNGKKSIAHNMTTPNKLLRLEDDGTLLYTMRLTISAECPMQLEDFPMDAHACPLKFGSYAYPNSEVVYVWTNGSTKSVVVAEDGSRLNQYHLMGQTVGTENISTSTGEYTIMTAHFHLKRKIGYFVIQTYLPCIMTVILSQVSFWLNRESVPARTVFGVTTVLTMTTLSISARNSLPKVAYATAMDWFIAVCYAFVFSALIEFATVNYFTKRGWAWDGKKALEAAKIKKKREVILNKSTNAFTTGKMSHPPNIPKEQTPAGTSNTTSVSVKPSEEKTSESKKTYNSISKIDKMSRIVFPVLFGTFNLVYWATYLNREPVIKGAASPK
Procedure, shortened: (§1)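 Radioligand displacement of [3H]Ro 15-1788 from recombinant human GABA-A receptor subtypes. Ki values are the mean of at least two independent determinations, with SEM given where at least three were performed.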

[2] = biological target: GABA-A receptor; alpha-2/beta-3/gamma-2 (Homo sapiens) (UniProt P18507+P28472+P47869); assay: Percentage modulation of submaximal (EC20) response to GABA in Xenopus oocytes expressing human GABA-A alpha-2-beta-3-gamma-2 subunits; format: cell-based; settings: Oocyte; also: test concentration or dose not given here
Procedure, shortened: (§2)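 Two-electrode voltage clamp on Xenopus laevis oocytes transiently expressing human GABA-A receptor subtypes. Modulation of the submaximal GABA (EC20) ion current is expressed as a percentage. Values are the arithmetic mean ± SEM from at least three independent cells.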

[3] = biological target: T2, GABA-A receptor; alpha-3/beta-3/gamma-2 (Homo sapiens, UniProt P18507+P28472+P34903); assay: Displacement of [3H]-Ro- 15-1788 from human GABA-A alpha-3-beta-3-gamma-2 receptor subunits expressed in Xenopus oocytes; format: cell-based, Oocyte; procedure, shortened: as §1
T2 sequence (P18507 whole entry): T1 sequence (P18507 whole entry)
T2 sequence (P28472 whole entry): T1 sequence (P28472 whole entry)
T2 sequence (P34903 whole entry): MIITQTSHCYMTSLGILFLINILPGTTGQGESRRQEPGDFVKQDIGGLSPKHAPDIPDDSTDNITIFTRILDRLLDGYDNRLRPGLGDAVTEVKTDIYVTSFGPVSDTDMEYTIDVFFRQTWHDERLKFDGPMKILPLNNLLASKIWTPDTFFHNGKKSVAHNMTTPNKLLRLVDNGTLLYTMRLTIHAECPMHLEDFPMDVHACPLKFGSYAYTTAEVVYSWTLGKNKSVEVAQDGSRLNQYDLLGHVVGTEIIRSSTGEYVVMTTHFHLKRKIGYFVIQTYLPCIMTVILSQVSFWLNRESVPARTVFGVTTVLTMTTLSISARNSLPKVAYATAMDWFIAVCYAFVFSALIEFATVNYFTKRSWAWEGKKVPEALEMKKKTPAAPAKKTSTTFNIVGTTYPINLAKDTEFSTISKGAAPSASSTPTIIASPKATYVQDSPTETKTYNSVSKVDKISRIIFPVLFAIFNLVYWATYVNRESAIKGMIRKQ

[4] = biological target: GABA-A receptor; alpha-3/beta-3/gamma-2 (Homo sapiens) (UniProt P18507+P28472+P34903); assay: Percentage modulation of submaximal (EC20) response to GABA in Xenopus oocytes expressing human GABA-A alpha-3-beta-3-gamma-2 subunits; format: cell-based; settings: Oocyte; procedure, shortened: as §2; also: test concentration or dose not given here
[5] = biological target: T3, GABA-A receptor; alpha-2/beta-3/gamma-2 (Homo sapiens, UniProt P18507+P28472+P47869); assay: Displacement of [3H]-Ro- 15-1788 from human GABA-A alpha-2-beta-3-gamma-2 receptor subunits expressed in Xenopus oocytes; format: cell-based, Oocyte; procedure, shortened: as §1
T3 sequence (P18507 whole entry): T1 sequence (P18507 whole entry)
T3 sequence (P28472 whole entry): T1 sequence (P28472 whole entry)
T3 sequence (P47869 whole entry): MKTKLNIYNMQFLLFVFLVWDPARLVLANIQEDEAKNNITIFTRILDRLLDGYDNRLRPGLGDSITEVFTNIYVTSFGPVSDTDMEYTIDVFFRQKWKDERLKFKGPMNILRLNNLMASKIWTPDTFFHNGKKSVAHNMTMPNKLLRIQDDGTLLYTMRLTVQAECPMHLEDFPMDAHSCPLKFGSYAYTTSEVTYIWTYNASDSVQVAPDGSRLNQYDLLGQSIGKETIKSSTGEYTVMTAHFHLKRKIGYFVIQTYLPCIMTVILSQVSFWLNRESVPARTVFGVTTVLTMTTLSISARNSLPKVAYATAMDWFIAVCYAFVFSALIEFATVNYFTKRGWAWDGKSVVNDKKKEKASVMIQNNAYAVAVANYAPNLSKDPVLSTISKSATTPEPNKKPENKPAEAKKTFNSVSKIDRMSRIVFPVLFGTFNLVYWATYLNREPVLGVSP

[6] = biological target: GABA-A receptor; alpha-5/beta-3/gamma-2 (Homo sapiens) (UniProt P18507+P28472+P31644); assay: Percentage modulation of submaximal (EC20) response to GABA in Xenopus oocytes expressing human GABA-A alpha-5-beta-3-gamma-2 subunits; format: cell-based; settings: Oocyte; procedure, shortened: as §2; also: test concentration or dose not given here
[7] = biological target: T4, GABA-A receptor; alpha-1/beta-3/gamma-2 (Homo sapiens, UniProt P14867+P18507+P28472); assay: Displacement of [3H]-Ro- 15-1788 from human GABA-A alpha-1-beta-3-gamma-2 receptor subunits expressed in Xenopus oocytes; format: cell-based, Oocyte
T4 sequence (P14867 whole entry): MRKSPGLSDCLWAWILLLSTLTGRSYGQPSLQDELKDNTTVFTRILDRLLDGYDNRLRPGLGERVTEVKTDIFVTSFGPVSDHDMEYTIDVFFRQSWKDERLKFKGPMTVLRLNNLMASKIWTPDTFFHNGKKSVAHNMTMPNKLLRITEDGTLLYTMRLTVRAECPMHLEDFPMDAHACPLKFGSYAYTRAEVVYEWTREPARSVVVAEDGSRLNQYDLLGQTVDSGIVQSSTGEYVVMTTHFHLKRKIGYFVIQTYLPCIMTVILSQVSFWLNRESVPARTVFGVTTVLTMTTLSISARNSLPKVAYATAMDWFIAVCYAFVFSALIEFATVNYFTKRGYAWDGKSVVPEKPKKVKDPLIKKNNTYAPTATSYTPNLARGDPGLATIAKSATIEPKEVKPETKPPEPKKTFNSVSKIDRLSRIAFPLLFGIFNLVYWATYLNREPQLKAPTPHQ
T4 sequence (P18507 whole entry): T1 sequence (P18507 whole entry)
T4 sequence (P28472 whole entry): T1 sequence (P28472 whole entry)
Procedure, shortened: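 Radioligand binding to recombinant human GABA-A receptor subtypes, measuring displacement of [3H]Ro 15-1788. Ki values are the mean of at least two independent determinations, with SEM given where at least three were performed.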

[8] = biological target: GABA-A receptor; alpha-1/beta-3/gamma-2 (Homo sapiens) (UniProt P14867+P18507+P28472); assay: Percentage modulation of submaximal (EC20) response to GABA in Xenopus oocytes expressing human GABA-A alpha-1-beta-3-gamma-2 subunits; format: cell-based; settings: Oocyte; procedure, shortened: as §2; also: test concentration or dose not given here

Cc1cccc(COc2nn3c(-c4cc(C)on4)nnc3c3c2C2CCC3CC2)n1
pKi [1]: 8.34
Efficacy [2]: 15%
pKi [3]: 7.39
Efficacy [4]: -1%
pKi [5]: 7.07
Efficacy [6]: -29%
pKi [7]: 6.55

Cc1cc(-c2nnc3c4ccccc4c(OCc4cnn(C)n4)nn23)no1
pKi [1]: 9.06
Efficacy [2]: 9%
pKi [3]: 9.10
Efficacy [4]: -3%
Efficacy [8]: -5%
pKi [5]: 9.19
Efficacy [6]: -35%
pKi [7]: 8.89

Cc1cc(-c2nnc3c4ccccc4c(OCc4cn(C)nn4)nn23)no1
pKi [1]: 9.18
Efficacy [2]: 12%
pKi [3]: 9.21
Efficacy [4]: 4%
Efficacy [8]: -4%
pKi [5]: 9.24
Efficacy [6]: -29%
pKi [7]: 9.06

CCc1c(C(=O)OC)ncc2[nH]c3cc(OC)c(OC)cc3c12
pKi [1]: 8.64
Efficacy [2]: -34%
pKi [3]: 8.00
Efficacy [4]: -52%
Efficacy [8]: -36%
pKi [5]: 7.96
Efficacy [6]: -52%
pKi [7]: 7.80

Cc1cccc(COc2nn3c(-c4ccoc4)nnc3c3c2C2CCC3CC2)n1
pKi [1]: 8.51
Efficacy [2]: -6%
pKi [3]: 7.40
Efficacy [4]: -4%
pKi [5]: 7.20
Efficacy [6]: -24%
pKi [7]: 6.60

Cc1cccc(COc2nn3c(-c4nc(C)no4)nnc3c3c2C2CCC3CC2)n1
pKi [1]: 8.96
Efficacy [2]: -10%
pKi [3]: 8.12
Efficacy [4]: -21%
Efficacy [8]: -15%
pKi [5]: 7.77
Efficacy [6]: -35%
pKi [7]: 7.13

Cc1cccc(COc2nn3c(-c4ccccc4)nnc3c3c2C2CCC3CC2)n1
pKi [1]: 8.54
pKi [3]: 7.60
pKi [5]: 7.34
Efficacy [6]: 15%
pKi [7]: 6.77

Cc1cccc(COc2nn3c(-c4ccsc4)nnc3c3c2C2CCC3CC2)n1
pKi [1]: 8.43
Efficacy [2]: 9%
pKi [3]: 7.32
Efficacy [4]: 38%
Efficacy [8]: 17%
pKi [5]: 6.96
pKi [7]: 6.57

CNC1=Nc2ccc(Cl)cc2C(c2ccccc2)=[N+]([O-])C1
Efficacy [2]: 101%
Efficacy [4]: 173%
Efficacy [8]: 165%

Cc1cc(-c2nnc3c4ccccc4c(OCc4cnnn4C)nn23)no1
pKi [1]: 8.70
Efficacy [2]: -25%
pKi [3]: 8.28
Efficacy [4]: -6%
Efficacy [8]: -8%
pKi [5]: 8.55
Efficacy [6]: -33%
pKi [7]: 8.38

Cc1cccc(COc2nn3c(-c4cc(C)on4)nnc3c3ccccc23)n1
pKi [1]: 9.10
pKi [3]: 8.89
pKi [5]: 8.80
Efficacy [6]: -15%
pKi [7]: 9.06

Cc1cc(-c2nnc3c4ccccc4c(OCc4ccccn4)nn23)no1
pKi [1]: 9.21
pKi [3]: 9.02
Efficacy [4]: -4%
Efficacy [8]: -2%
pKi [5]: 8.82
Efficacy [6]: -46%
pKi [7]: 9.03

Source: ChEMBL document CHEMBL1149152, “Selective, orally active gamma-aminobutyric acidA alpha5 receptor inverse agonists as cognition enhancers” (J Med Chem, 2004)
